Source: ChEMBL document CHEMBL1156597, “Structure-activity relationship of kahalalide F synthetic analogues” (J Med Chem, 2008)

How the values were obtained:
DU-145 = experiment: Cytotoxicity against human DU145 cells after 48 hrs by SRB assay; assay type: functional, cell-based; settings: Homo sapiens, DU-145, 48 h; for CC50: read-out: LC50 (the source's name)
How it was run: (§1)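 Cells grown in RPMI 1640 with 10% FBS and penicillin/streptomycin at 37 °C and 5% CO₂, trypsinized, then seeded at 5 × 10³/well. After 18 h drug-free attachment, samples in DMSO/EtOH/PBS (0.5:0.5:99) were added for 48 h continuous exposure. Cells were fixed with cold TCA (1 h, 4 °C) and stained with SRB (10 min). Tris-solubilized stain read at 490 nm. Triplicate wells, mean ± SD; GI₅₀ derived.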

LNCaP = experiment: Cytotoxicity against human LNcaP cells after 48 hrs by SRB assay; assay type: functional; settings: for CC50: read-out: LC50 (the source's name); how it was run: as §1
[1] = Cytotoxicity against human IGROV cells after 48 hrs by SRB assay; assay type: functional; settings: for CC50: read-out: LC50 (the source's name); how it was run: as §1
[2] = Cytotoxicity against human IGROV-ET cells after 48 hrs by SRB assay; assay type: functional; settings: for CC50: read-out: LC50 (the source's name); how it was run: as §1
SK-BR-3 = experiment: Cytotoxicity against human SKBR3 cells after 48 hrs by SRB assay; assay type: functional; settings: SK-BR-3, 48 h; for GI50: read-out: GI50; for CC50: read-out: LC50 (the source's name); how it was run: as §1
SK-MEL-28 = experiment: Cytotoxicity against human SK-MEL-28 cells after 48 hrs by SRB assay; assay type: functional, cell-based; settings: Homo sapiens, SK-MEL-28, 48 h; for CC50: read-out: LC50 (the source's name); how it was run: as §1
A549 = experiment: Cytotoxicity against human A549 cells after 48 hrs by SRB assay; assay type: functional, cell-based; settings: Homo sapiens, A549, 48 h; for GI50: read-out: GI50; how it was run: as §1
K562 = experiment: Cytotoxicity against human K562 cells after 48 hrs by SRB assay; assay type: functional; settings: K562, 48 h; for CC50: read-out: LC50 (the source's name); how it was run: as §1
PANC-1 = experiment: Cytotoxicity against human PANC1 cells after 48 hrs by SRB assay; assay type: functional; settings: PANC-1, 48 h; for CC50: read-out: LC50 (the source's name); how it was run: as §1
HT-29 = experiment: Cytotoxicity against human HT29 cells after 48 hrs by SRB assay; assay type: functional, cell-based; settings: Homo sapiens, HT-29, 48 h; for CC50: read-out: LC50 (the source's name); how it was run: as §1
LoVo [3] = experiment: Cytotoxicity against human LoVo cells after 48 hrs by SRB assay; assay type: functional; settings: for CC50: read-out: LC50 (the source's name)
LoVo [4] = experiment: Cytotoxicity against human doxorubicin resistant LoVo cells after 48 hrs by SRB assay; assay type: functional; settings: for CC50: read-out: LC50 (the source's name); how it was run: as §1
HeLa = experiment: Cytotoxicity against human HeLa cells after 48 hrs by SRB assay; assay type: functional; settings: for CC50: read-out: LC50 (the source's name); how it was run: as §1
[5] = Cytotoxicity against human HeLa-APL cells after 48 hrs by SRB assay; assay type: functional; how it was run: as §1

`C/C=C1\NC(=O)[C@H](Cc2ccccc2)NC(=O)[C@@H](C(C)C)NC(=O)[C@@H]([C@H](C)CC)NC(=O)[C@H](NC(=O)[C@H](NC(=O)[C@H](CCCCN)NC(=O)[C@H]2CCCN2C(=O)[C@H](NC(=O)[C@@H](NC(=O)[C@@H](NC(=O)[C@H](NC(=O)CCCC(C)C)C(C)C)[C@@H](C)O)C(C)C)C(C)C)[C@H](C)CC)[C@H](C)OC(=O)[C@H](C(C)C)NC1=O` showed a TGI (DU-145) of 2440 nM, a GI50 (DU-145; read-out: GI50) of 1290 nM and a CC50 (DU-145) of 3170 nM. For the same molecule, the GI50 (LNCaP) was 1330 nM, the TGI (LNCaP) was 1150 nM and the CC50 (LNCaP) was 985 nM. It also gave a GI50 [1] of 568 nM, a GI50 ([1]; read-out: GI50) of 562 nM and a CC50 [1] of 5720 nM. It also gave a GI50 [2] of 619 nM, a GI50 ([2]; read-out: GI50) of 645 nM and a CC50 [2] of 587 nM. It also gave a TGI (SK-BR-3) of 366 nM, a GI50 (SK-BR-3) of 385 nM and a CC50 (SK-BR-3) of 351 nM. The TGI (SK-MEL-28) was 1270 nM, the GI50 (SK-MEL-28; read-out: GI50) was 1470 nM and the CC50 (SK-MEL-28) was 1370 nM. It also gave an LC50 (A549) of 1340 nM, a TGI (A549) of 1390 nM and a GI50 (A549) of 1440 nM. The GI50 (K562) was 9350 nM, the TGI (K562) was 14700 nM and the CC50 (K562) was 4770 nM. It also gave a GI50 (PANC-1) of 5110 nM, a TGI (PANC-1) of 4550 nM and a CC50 (PANC-1) of 2210 nM. It also gave a GI50 (HT-29) of 521 nM, a TGI (HT-29) of 422 nM and a CC50 (HT-29) of 340 nM. The GI50 (LoVo [3]) was 426 nM, the TGI (LoVo [3]) was 379 nM and the CC50 (LoVo [3]) was 337 nM. For the same molecule, the GI50 (LoVo [4]) was 301 nM, the TGI (LoVo [4]) was 280 nM and the CC50 (LoVo [4]) was 36.6 nM. The GI50 (HeLa) was 910 nM, the TGI (HeLa) was 776 nM and the CC50 (HeLa) was 883 nM. It also gave a GI50 [5] of 512 nM, an LC50 (concentration giving 50% net cell kill) [5] of 757 nM and a TGI [5] of 664 nM.
With `C/C=C1\NC(=O)[C@H](Cc2ccccc2)NC(=O)[C@@H](C(C)C)NC(=O)[C@@H]([C@H](C)CC)NC(=O)[C@H](NC(=O)[C@H](NC(=O)[C@H](CCCN)NC(=O)[C@H]2CCCN2C(=O)[C@H](NC(=O)[C@@H](NC(=O)[C@H](CCCN)NC(=O)[C@H](NC(=O)CCCC(C)C)C(C)C)C(C)C)C(C)C)[C@H](C)CC)[C@H](C)OC(=O)[C@H](C(C)C)NC1=O` the CC50 (DU-145) was 1400 nM, the GI50 (LNCaP) was 675 nM and the TGI (LNCaP) was 2240 nM. It also gave a CC50 (LNCaP) of 1120 nM, a GI50 [1] of 292 nM and a GI50 ([1]; read-out: GI50) of 4700 nM. The CC50 [1] was 576 nM, the CC50 [2] was 957 nM and the CC50 (SK-BR-3) was 296 nM. The CC50 (SK-MEL-28) was 1640 nM, the LC50 (A549) was 4620 nM and the GI50 (K562) was 1620 nM. The TGI (K562) was 1890 nM, the CC50 (K562) was 2180 nM and the CC50 (PANC-1) was 2240 nM. It also gave a GI50 (HT-29) of 5900 nM, a TGI (HT-29) of 5140 nM and a CC50 (HT-29) of 446 nM. The GI50 (LoVo [3]) was 4940 nM, the TGI (LoVo [3]) was 4180 nM and the CC50 (LoVo [3]) was 3330 nM. For the same molecule, the GI50 (LoVo [4]) was 2880 nM, the TGI (LoVo [4]) was 2700 nM and the CC50 (LoVo [4]) was 484 nM. It also gave a CC50 (HeLa) of 951 nM and an LC50 (concentration giving 50% net cell kill) [5] of 9600 nM.
Molecule `C/C=C1\NC(=O)[C@H](Cc2c[nH]c3ccccc23)NC(=O)[C@@H](C(C)C)NC(=O)[C@@H]([C@H](C)CC)NC(=O)[C@H](NC(=O)[C@H](NC(=O)[C@H](CCCN)NC(=O)[C@H]2CCCN2C(=O)[C@H](NC(=O)[C@@H](NC(=O)[C@@H](NC(=O)[C@H](NC(=O)CCCC(C)C)C(C)C)[C@@H](C)O)C(C)C)C(C)C)[C@H](C)CC)[C@H](C)OC(=O)[C@H](C(C)C)NC1=O` has a GI50 (DU-145) of 823 nM, a GI50 (DU-145; read-out: GI50) of 832 nM and a CC50 (DU-145) of 785 nM. For the same molecule, the GI50 (LNCaP) was 2060 nM, the TGI (LNCaP) was 1610 nM and the CC50 (LNCaP) was 1400 nM. The GI50 [1] was 71.8 nM, the GI50 ([1]; read-out: GI50) was 87.5 nM and the CC50 [1] was 57.4 nM. For the same molecule, the GI50 [2] was 439 nM, the GI50 ([2]; read-out: GI50) was 461 nM and the CC50 [2] was 418 nM. It also gave a TGI (SK-BR-3) of 383 nM, a GI50 (SK-BR-3) of 345 nM and a CC50 (SK-BR-3) of 425 nM. The CC50 (SK-MEL-28) was 1390 nM, the LC50 (A549) was 1380 nM and the TGI (A549) was 1490 nM. For the same molecule, the GI50 (A549) was 1610 nM, the GI50 (K562) was 4840 nM and the TGI (K562) was 4700 nM. The CC50 (K562) was 2550 nM, the CC50 (PANC-1) was 2390 nM and the GI50 (HT-29) was 1050 nM. For the same molecule, the TGI (HT-29) was 1510 nM, the CC50 (HT-29) was 1190 nM and the GI50 (LoVo [3]) was 628 nM. For the same molecule, the TGI (LoVo [3]) was 957 nM, the CC50 (LoVo [3]) was 1430 nM and the GI50 (LoVo [4]) was 507 nM. The TGI (LoVo [4]) was 659 nM, the CC50 (LoVo [4]) was 1470 nM and the GI50 (HeLa) was 1360 nM. The TGI (HeLa) was 1130 nM, the CC50 (HeLa) was 935 nM and the GI50 [5] was 1360 nM. It also gave an LC50 (concentration giving 50% net cell kill) [5] of 975 nM and a TGI [5] of 1150 nM.
